Legend:
[1] = Metabolic stability in human microsomes assessed as intrinsic clearance at 1 uM preincubated for 60 mins followed by NADPH addition and measured after 60 mins; format: ADME, Microsome; details: time 120 min, read-out: CLH
[2] = Metabolic stability in human liver assessed as intrinsic clearance at 1 uM preincubated for 10 mins followed by NADPH addition and measured after 60 mins; details: read-out: CLH
[3] = system: Human immunodeficiency virus 1; assay: Antiviral activity against HIV-1 IIIB infected in MT4 cells assessed as protection against virus induced cytotoxicity incubated for 5 days by MTT assay; format: functional, organism-based; details: Human immunodeficiency virus 1, IIIB, MT4, 120 h
[4] = system: Human immunodeficiency virus 2; assay: Antiviral activity against HIV-2 ROD infected in MT4 cells assessed as protection against virus induced cytotoxicity and measured after 5 days by MTT spectrophotometric assay; format: functional, organism-based; details: Human immunodeficiency virus 2, ROD, MT4, 120 h
[5] = Cytotoxicity against human MT4 cells assessed as reduction in cell viability after 5 days by MTT assay; format: toxicity, cell-based; details: time 5 day
[6] = biological target: T1, Structural capsid protein (Human immunodeficiency virus 1, UniProt Q76129); assay: Binding affinity to HIV-1 NL4-3 monomeric capsid protein by SPR analysis
T1 sequence (Q76129 whole entry): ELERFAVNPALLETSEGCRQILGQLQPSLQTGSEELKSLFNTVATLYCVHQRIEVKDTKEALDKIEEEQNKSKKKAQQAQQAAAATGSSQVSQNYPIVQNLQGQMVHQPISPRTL
Method in brief: (§1)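 SPR binding isotherms averaged over 3 replicates, with error bars as SD.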

[7] = biological target: T1, Structural capsid protein; assay: Binding affinity to HIV-1 NL4-3 hexameric capsid protein by SPR analysis; method in brief: as §1
[8] = biological target: Structural capsid protein (Human immunodeficiency virus 1) (UniProt Q76129); assay: Ratio of Kd for HIV-1 NL4-3 monomeric capsid protein to Kd for HIV-1 NL4-3 hexameric capsid protein
Sequence of Structural capsid protein (Human immunodeficiency virus 1) (Q76129 as listed by the source): as the sequence (Q76129 whole entry) above

[9] = biological target: Structural capsid protein (Human immunodeficiency virus 1) (UniProt Q76129); assay: Binding affinity to HIV-1 NL4-3 hexameric capsid protein assessed as Koff by SPR analysis; details: filed as modulator
[10] = system: Human immunodeficiency virus 1; assay: Antiviral activity against early stage HIV-1 infected in U87.CD4.CXCR4 cells assessed as viral infection at 1 uM preincubated with virus followed by cell addition and measured after 48 hrs by luciferase based luminometer assay (reference value: 100 +/- 8.4 %); format: functional
[11] = system: Human immunodeficiency virus 1; assay: Antiviral activity against late stage HIV-1 infected in U87.CD4.CXCR4 cells assessed as viral infection at 1 uM preincubated with virus for 48 hrs followed by cell addition and measured after 48 hrs by luciferase based luminometer assay (reference value: 100 +/- 11 %); format: functional; details: time 96 hrs
[12] = Metabolic stability in human liver microsomes assessed as remaining compound at 1 uM after 60 mins in presence of NADPH; format: ADME, Microsome; details: read-out: Stability
Method in brief: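 Human liver microsomes at 0.5 mg protein/mL in 100 mM potassium phosphate, compound at 1 µM final (0.99% ACN, 0.01% DMSO). After 10 min pre-warming of the microsomes at 37°C, NADPH (1 mM final, in 10 mM MgCl2) was added. Incubated at 37°C with shaking, sampled at 0, 5, 15, 30, 45 and 60 min into cold ACN with internal standards. LC-MS/MS analysis; T1/2 and CLint(mic) (µL/min/mg) from first-order kinetics.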

[13] = Selectivity index, ratio of CC50 for human MT4 cells to EC50 for HIV-1 IIIB infected in human MT4 cells; format: toxicity, cell-based; details: read-out: Ratio CC50/EC50
[14] = Selectivity index, ratio of CC50 for human MT4 cells to EC50 for HIV-2 ROD infected in human MT4 cells; format: toxicity, cell-based; details: read-out: Ratio CC50/EC50
[15] = system: Human immunodeficiency virus 1; assay: Antiviral activity against early stage HIV-1 infected in U87.CD4.CXCR4 cells assessed as viral infection at 60 uM preincubated with virus followed by cell addition and measured after 48 hrs by luciferase based luminometer assay (reference value: 100 +/- 8.4 %); format: functional
[16] = system: Human immunodeficiency virus 1; assay: Antiviral activity against late stage HIV-1 infected in U87.CD4.CXCR4 cells assessed as viral infection at 60 uM preincubated with virus for 48 hrs followed by cell addition and measured after 48 hrs by luciferase based luminometer assay (reference value: 100 +/- 11 %); format: functional; details: time 96 hrs
[17] = Metabolic stability in human liver microsomes assessed as remaining compound at 1 uM after 60 mins in absence of NADPH; format: ADME, Microsome; details: read-out: Stability
Method in brief: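 No-cofactor control: human liver microsomes at 0.5 mg protein/mL in 100 mM phosphate buffer with compound at 1 µM, buffer added in place of NADPH. Incubated 60 min at 37°C with shaking, then quenched with cold ACN containing tolbutamide and labetalol internal standards. Centrifuged, supernatant diluted in water, analysed by LC-MS/MS.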

[18] = system: Human immunodeficiency virus 1; assay: Antiviral activity against HIV-1 infected in MT4 cells; format: functional, organism-based; details: Human immunodeficiency virus 1, MT4

Compound | microsomal CLint at 1 µM [1] | CLint scaled at 1 µM [2] | EC50 [3] | EC50 [4] | CC50 at 120 h [5] | Kd [6] | Kd [7] | Ratio [8] | K [9] | Activity [10] | Activity [11] | remaining at 1 h, 1 µM [12] | selectivity ratio [13] | selectivity ratio [14] | Activity [15] | Activity [16] | remaining at 1 h, 1 µM [17] | EC50 [18]
C[C@]12CC[C@H]3[C@@H](CCC4=CC(=O)CC[C@@]43C)[C@@H]1CC[C@@H]2O [TESTOSTERONE] | 83 µL/min/mg | 74 mL/min/kg | – | – | – | – | – | – | – | – | – | – | – | – | – | – | – | –
Cc1[nH]c2ccccc2c1CC(=O)[C@@H](Cc1ccccc1)C(=O)N(C)c1ccccc1 | – | 2.6 mL/min/kg | 0.75 µM | 4.2 µM | 32 µM | 3.4 µM | 0.16 µM | 21.4 | 0.018 s⁻¹ | -0.12% | 150% | 0% | – | – | – | – | – | –
COc1ccc(N(C)C(=O)[C@H](Cc2cc(F)cc(F)c2)NC(=O)CN2CCN(C(=O)c3ccccc3[N+](=O)[O-])CC2=O)cc1 | – | 3.3 mL/min/kg | 6 µM | 6.3 µM | 160 µM | 13 µM | 5.2 µM | 2.5 | 0.25 s⁻¹ | – | – | 0.23% | 27 | 25 | 8.1% | 10% | 96% | –
CC(C)(C#Cc1ccc(-c2ccc(Cl)c3c(NS(C)(=O)=O)nn(CC(F)(F)F)c23)c([C@H](Cc2cc(F)cc(F)c2)NC(=O)Cn2nc(C(F)(F)F)c3c2C(F)(F)[C@@H]2C[C@H]32)n1)S(C)(=O)=O | – | – | – | – | – | – | – | – | – | – | – | – | – | – | – | – | – | 0.000105 µM

Reference: ChEMBL document CHEMBL5329160, “Design, synthesis, and mechanistic study of 2-piperazineone-bearing peptidomimetics as novel HIV capsid modulators” (RSC Med Chem, 2023)
